Source: PubChem
MrgX1 agonist = activates human MrgX1 receptor signaling. Q96LB2. MrgX1-HEK293 cells, Fluo-4 calcium fluorescence, agonist mode; active compounds read high. B-score at 10 µM. actives 0.44% (n = 310,000). AID 588627;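 active means calcium response B-score plate-corrected fluorescence ratio at least 3 library SD, with starting fluorescence B-score inside 5 SD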
Target sequence (Q96LB2 whole entry, looked up): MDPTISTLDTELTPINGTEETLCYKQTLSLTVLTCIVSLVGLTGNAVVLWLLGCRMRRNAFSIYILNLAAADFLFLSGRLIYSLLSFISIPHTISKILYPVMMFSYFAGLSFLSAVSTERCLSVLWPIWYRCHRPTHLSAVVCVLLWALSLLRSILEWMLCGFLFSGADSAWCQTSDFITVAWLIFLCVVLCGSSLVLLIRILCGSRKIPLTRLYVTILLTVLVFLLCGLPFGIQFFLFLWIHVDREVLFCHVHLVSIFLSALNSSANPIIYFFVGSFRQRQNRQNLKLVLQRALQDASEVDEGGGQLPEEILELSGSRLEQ
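System: HEK293 cells stably expressing human MrgX1 receptor; Dosing: test compound in the initial addition of three; Schedule: overnight plating, then 30 min 37 °C plus 30 min room-temperature dye loading; Detection: kinetic calcium dye fluorescence, Fluo-4 NW; Controls: per-plate positive and negative controls for Z′ factor.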
MrgX1 PAM = allosterically activates human MrgX1 receptor signaling | Q96LB2 | MrgX1-HEK293, Fluo-4 calcium flux, FDSS; active compounds read high | B-score at 10 µM | actives 0.63% (n = 310,000) | AID 588675;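 active means plate-corrected calcium response at least 3 library SD above typical, normal starting fluorescence, not activating the receptor alone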;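 further: compound read alongside a low EC10 to EC30 dose of BAM8-22 agonist; peak minus trough fluorescence over baseline measured at the second addition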
RGS4 block = inhibitors of human RGS4 | B-score at 10 µM | HEK293 M3R/RGS4 inducible, Fluo-4 calcium flux; active compounds read high; triggered by carbachol at its EC20 | P49798 | actives 0.45% (n = 310,000);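 active means B-score, a plate-corrected calcium signal, over three deviations above library mean, with baseline fluorescence within five deviations of library mean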;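 further: RGS4 expression induced by doxycycline in cells with stable M3 receptor; B-score is computed from the integrated fluorescence ratio over baseline after carbachol; higher B-score means a larger calcium signal and so more RGS4 inhibition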
Target sequence (P49798 whole entry, looked up): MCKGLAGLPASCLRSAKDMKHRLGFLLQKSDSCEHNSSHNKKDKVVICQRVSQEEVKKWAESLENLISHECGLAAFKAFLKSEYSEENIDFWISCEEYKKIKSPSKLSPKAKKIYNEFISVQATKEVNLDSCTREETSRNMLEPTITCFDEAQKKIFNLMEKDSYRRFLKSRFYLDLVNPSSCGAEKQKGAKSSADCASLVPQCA
RGS4 act = potentiators or activators of RGS4. HEK293 M3R/inducible RGS4, carbachol calcium flux Fluo4; active compounds read low. actives 0.92% (n = 310,000). B-score at 10 µM. AID 463111;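 active means B-score of the integrated calcium signal more than 4 SD below the library mean, with starting fluorescence not abnormally high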;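 further: negative B-score means reduced calcium response which marks RGS4 activation or potentiation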
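System: HEK293 FlpIn-TREx cells, stable M3R, doxycycline-inducible RGS4. Timing: overnight RGS4 induction, 30 min dye load 37 °C, 20 min compound RT. Also added: carbachol, ECmax concentration. Measured by: Fluo4 fluorescence kinetic imaging of calcium. Evaluation: integrated calcium ratio converted to B score.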
MrgX1 antag = antagonists of human MrgX1 receptor. B-score at 10 µM. AID 588676. Q96LB2. actives 1.3% (n = 310,000). MRGX1-HEK293 calcium flux, Fluo-4, BAM8-22 antagonism; active compounds read low;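 active means calcium-response B-score plate-corrected more than 3 library SD below zero, starting fluorescence within 5 deviations, no agonist response on first addition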;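 further: peak minus trough fluorescence over baseline after final BAM8-22 challenge near maximal dose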
The depositor's hits bear a star; i = inactive. Most compounds without a hit are left out; they make up all but 3.5% or so of the library.

SMILES | MrgX1 agonist | MrgX1 PAM | RGS4 block | RGS4 act | MrgX1 antag
CC1(C)N=C(N)N=C(N)N1c1ccc(Oc2ccc(Cl)cc2)c(Cl)c1 | i | i | i | -7.53* | i
CC(C)Oc1ccc(C(=O)NC2CCCCC2)cc1 | i | i | i | i | i
O=C(Nc1c(F)cccc1F)c1cnc(N2CCN(c3ccccn3)CC2)c2ccccc12 | i | i | i | i | i
CC(CCCC(C)(C)O)CC1C2=C(CCCC2=O)OC2=C1C(=O)CCC2 (stereo not drawn) | i | i | i | i | i
Cn1c(CCNC(=O)c2ccco2)nc2cc(NS(=O)(=O)c3ccccc3)ccc21 | i | i | i | i | i
CC(C)(CO)NC(=S)NCc1ccco1 | i | i | i | i | i
Cc1cc(NC2CCCC2)n2ncc(-c3ccccc3)c2n1 | i | i | i | i | i
Cc1ccc(C(=O)N/C(=C\c2ccco2)C(=O)NCCN2CCOCC2)cc1C | i | i | i | i | i
O=C(c1cccc(Cl)c1)N(Cc1ccco1)C1CCS(=O)(=O)C1 (stereo not drawn) | i | i | i | i | i
CC[N+](CC)(CC)C/C(N)=N/O | i | i | i | i | -6.14*
O=C(CN1CCN(Cc2ccccc2)CC1)Nc1cccc(Cl)c1 | i | i | i | i | i
CN1[C@@H]2CC(OC(=O)[C@H](CO)c3ccccc3)C[C@H]1[C@@H]1O[C@@H]12 (stereo partly drawn) | i | i | i | -7.13* | i
CC(=O)N1CCc2c(sc3c2c(=O)n(Cc2ccccc2)c(=O)n3CC(=O)NCC2CCCO2)C1 (stereo not drawn) | i | i | i | i | i
CC(C)OC(=O)c1c2nc3ccccc3nc2n2c1[nH]c(=O)c1ccccc12 | 31.8* | i | i | i | i
O=C(NCC(=O)N(c1cccnc1)C(C(=O)NC1CCCC1)c1ccccc1F)c1ccco1 (stereo not drawn) | i | i | i | i | i
COc1ccc(-c2cc3c(=O)n(CC(=O)Nc4ccc(Cl)cc4)nc(C)n3n2)cc1 | i | i | i | i | i
CCC1(CC)Cc2ccccc2C(C2=C(O)CC(C)(C)CC2=O)=N1 | i | i | i | i | -4.83*
O=C(COC(=O)c1c2ccccc2cc2ccccc12)Nc1ncc(C(F)(F)F)cc1Cl | i | i | i | -6.95* | i
CC1CC(=O)c2c(cc3c(-c4c(O)cc(O)c5c(O)c6c(cc45)OC(C)CC6=O)c(O)cc(O)c3c2O)O1 (stereo not drawn) | i | i | i | i | -6.75*
O=C(NNC(=O)C1CC2CCC1C2)c1sc2ccccc2c1Cl (stereo not drawn) | i | 6.94* | i | i | i
C=CCn1c(Sc2ncc([N+](=O)[O-])s2)n[nH]c1=O | i | i | i | -8.04* | -9.16*
Cc1cc(C(=O)Cn2nc(C(=O)O)c3ccccc3c2=O)c(C)n1-c1ccc(F)cc1 | i | i | i | i | i
O=C(CSc1ccc(F)cc1)Nc1ccccc1N1CCOCC1 | i | i | i | i | i
COc1ccc(CNC(=O)C/C(C)=N/NC(=O)COc2ccc(C)cc2Br)cc1 | i | i | i | i | i
Cc1ccc(OC(=O)C2c3ccccc3Oc3ccccc32)cc1C | i | i | i | -7.76* | i
SMILES | MrgX1 agonist | MrgX1 PAM | RGS4 block | RGS4 act | MrgX1 antag
CCC(NC(=S)NC1CCCCC1)c1ccc(C(C)C)cc1 (stereo not drawn) | i | i | i | -8.53* | -5.29*
Cc1ccc(NC(=O)CCC(=O)OCC(=O)c2ccc(Oc3ccc([N+](=O)[O-])cc3)cc2)c(C)c1 | i | i | i | i | i
Cc1cc(N2CCCC2)nc(N2C3CCC2CC(O)(c2ccc(F)cc2)C3)n1 (stereo not drawn) | i | 7.98* | i | i | i
CCOc1ccc(C2CC(c3cccc(Cl)c3)n3nc(N)nc3N2)cc1 (stereo not drawn) | i | i | i | i | i
COc1ccc(N2CCN(C(=O)CCc3nnc4ccc(N5CCOCC5)nn34)CC2)cc1 | i | i | i | i | i
O=C(CSc1nc2ccccc2c(=O)n1-c1ccc(F)cc1F)Nc1ccc(N2CCOCC2)cc1 | i | i | i | i | i
Cn1ncc(Cl)c1C(=O)Nc1cccnc1 | i | i | i | i | i
CC(Oc1ccccc1)C(=O)N=C1SC2CS(=O)(=O)CC2N1Cc1ccccc1 (stereo not drawn) | i | i | i | i | i
N#C/C(=C\c1cccs1)Sc1nc2ccccc2s1 | i | i | i | i | -5.31*
c1ccc2sc(NC3=NCN(CCN4CCOCC4)CN3)nc2c1 | i | i | i | i | i
Cc1cc(C(=O)NNc2ccccc2F)no1 | i | i | i | -7.71* | i
COc1ccc(/C=N/NS(=O)(=O)c2ccc(F)cc2)cc1COc1cc(F)ccc1[N+](=O)[O-] | i | i | i | i | i
CCCc1sc(N/N=C/c2ccccn2)nc1-c1ccc(F)cc1 | i | i | 6.5* | i | i
Cc1c(C(=O)NCCCN2CCOCC2)sc2nc(-c3ccccc3)cn12 | i | i | i | i | -7.3*
Cc1ccc(C(C[N+](=O)[O-])c2c(N)n(C)c(=O)n(C)c2=O)cc1 (stereo not drawn) | i | i | i | i | i
CN1COc2ccc3ccccc3c2C1 | i | i | i | i | i
O=C(Nc1ccc(O)cc1)c1cccc(Oc2ccc([N+](=O)[O-])cc2)c1 | i | i | i | i | -5.95*
CC(C)C[C@H](NC(=O)N1CCn2c1nc1ccccc12)C(=O)NCC1CCCO1 (stereo partly drawn) | i | i | i | i | i
COC(=O)c1ccc(N)c(N=CC2=C(O)CC(C)(C)CC2=O)c1 | 27.1* | i | i | i | i
COc1ccc(/C=N/NC(=O)NC23CC4CC(CC(C4)C2)C3)c(OC)c1 | i | 6.95* | i | i | i
Nc1c2c(nc3ccc(Br)cc13)N(C1CCCCC1)CC2 | i | 14.4* | i | i | i
Cc1cc2[nH]c3c(c[n+](C)c4ccccc34)c2cc1C | i | i | i | -7.06* | i
CN1CCN(c2ccc(S(=O)(=O)N3CCCCC3)cc2NC(=O)COc2cccc(Cl)c2)CC1 | i | i | i | i | i
COCCn1c(=NC(=O)CSC(C)=O)sc2cc(F)ccc21 | i | i | i | i | -9.34*
